Screening results: PubChem, several laboratories
TDP2 inh – human TDP2 enzyme inhibitors, primary screen, biochemical, epi absorbance, recombinant enzyme. Tyrosyl-DNA phosphodiesterase 2 (Homo sapiens), O95551. T5PNP hydrolysis, p-nitrophenol absorbance 415 nm. inhibition, % at 12.8 µM. 0.34% of 370,000 active. AID 720702, 2013;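 active = inhibition above the mean of all tested compounds plus 3 SD, set per campaign, cut at about 25% in these data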;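 also: 0% = DMSO with enzyme and 100% = buffer with substrate but no TDP2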
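Material: recombinant human TDP2; quantity: TDP2 enzyme at 120 nM final; medium: Tris-HCl pH 7.5 with MgCl2; compound: single concentration, 12.8 µM nominal, with 1% DMSO; incubation: 2 h enzyme incubation at 37 °C; signal: epi absorbance; measure: percent inhibition; benchmarks: high control without enzyme, low control DMSO plus TDP2; repeats: singlicate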
NSD2 inh – NSD2 histone methyltransferase inhibitors, primary screen, biochemical, AlphaScreen, single concentration, set 2. 0.54% of 310,000 active. inhibition, % at 12.5 µM. AID 743445, 2014. Histone-lysine N-methyltransferase NSD2 (Homo sapiens), O96028. NSD2 peptide methylation, 120 min; in the data active = inhibition above about 50%
Target sequence (O96028 whole entry, looked up): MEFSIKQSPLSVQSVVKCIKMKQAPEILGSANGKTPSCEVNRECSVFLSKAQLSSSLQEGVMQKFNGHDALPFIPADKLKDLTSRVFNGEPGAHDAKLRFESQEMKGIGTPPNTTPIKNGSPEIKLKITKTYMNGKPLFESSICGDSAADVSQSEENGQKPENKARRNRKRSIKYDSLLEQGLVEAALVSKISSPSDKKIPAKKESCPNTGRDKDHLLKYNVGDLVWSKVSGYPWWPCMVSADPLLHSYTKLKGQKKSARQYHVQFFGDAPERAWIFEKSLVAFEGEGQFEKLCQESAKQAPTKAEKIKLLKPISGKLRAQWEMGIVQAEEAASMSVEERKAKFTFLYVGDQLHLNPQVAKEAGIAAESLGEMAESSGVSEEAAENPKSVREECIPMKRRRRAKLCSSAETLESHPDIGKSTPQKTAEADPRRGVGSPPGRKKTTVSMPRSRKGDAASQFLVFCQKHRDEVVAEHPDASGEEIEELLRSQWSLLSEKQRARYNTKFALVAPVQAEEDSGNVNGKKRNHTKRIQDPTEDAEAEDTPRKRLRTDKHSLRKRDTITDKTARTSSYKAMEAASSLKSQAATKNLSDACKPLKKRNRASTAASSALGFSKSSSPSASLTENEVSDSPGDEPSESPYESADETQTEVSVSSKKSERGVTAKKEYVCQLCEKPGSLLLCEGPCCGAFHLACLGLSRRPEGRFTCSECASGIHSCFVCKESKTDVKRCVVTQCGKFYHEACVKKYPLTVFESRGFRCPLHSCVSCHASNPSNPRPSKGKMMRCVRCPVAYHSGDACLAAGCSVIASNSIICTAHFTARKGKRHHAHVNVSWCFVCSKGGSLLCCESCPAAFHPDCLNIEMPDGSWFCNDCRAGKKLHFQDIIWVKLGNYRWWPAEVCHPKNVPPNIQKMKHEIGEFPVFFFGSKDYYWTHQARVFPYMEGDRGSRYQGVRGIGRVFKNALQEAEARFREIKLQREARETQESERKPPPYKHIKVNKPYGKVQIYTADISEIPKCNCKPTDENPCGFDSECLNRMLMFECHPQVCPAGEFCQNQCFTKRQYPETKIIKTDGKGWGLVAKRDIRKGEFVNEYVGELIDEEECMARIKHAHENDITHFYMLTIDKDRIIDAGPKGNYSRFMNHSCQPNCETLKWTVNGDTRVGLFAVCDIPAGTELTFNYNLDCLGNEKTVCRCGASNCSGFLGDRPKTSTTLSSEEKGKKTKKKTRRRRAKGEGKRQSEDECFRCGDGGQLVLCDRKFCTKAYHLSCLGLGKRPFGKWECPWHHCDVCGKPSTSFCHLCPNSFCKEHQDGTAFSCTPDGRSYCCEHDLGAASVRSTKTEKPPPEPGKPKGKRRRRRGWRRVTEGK
SUMO HTRF inh – inhibitors of in vitro SUMOylation cascade, primary screen, biochemical, HTRF, uHTS; HTRF SUMOylation assay, SAE1/SAE2 + UBC9; inhibition, % at 35 µM; 0.36% of 290,000 active; in the data active = inhibition above about 50%, passing the limit was not always enough
CTSL1 counter – Fasciola hepatica cathepsin L1 inhibitors, primary screen, counter-screen for PFM18AAP inhibitor project, biochemical, QFRET, fluorogenic peptide substrate; 0.49% of 300,000 active; recombinant F. hepatica cathepsin L1, Z-Leu-Arg-MCA fluorescence; inhibition, % at 5.96 µM; AID 1906, 2009;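 active = inhibition above the mean of all tested compounds plus 3 SD, set per screening campaign, cut at about 17% in these data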;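 also: 0% = plate median of test compound wells and 100% = 1 µM Z-Phe-Ala-diazomethylketone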
Numbers without * were called inactive; x = no result given; + = active, no number. In the library only some 1.2% were active in any assay of this set; here they are far more common.

SMILES	TDP2 inh	NSD2 inh	SUMO HTRF inh	CTSL1 counter
O=C(NCCN1CCOCC1)c1ccc2c(c1)N(Cc1ccccc1F)C(=O)CS2	-4	1	21	27*
CCN(c1ccccc1)S(=O)(=O)c1cc(C(=O)O)ccc1C	-7	+	-4	-1
Fc1ccc(-c2ccnc3nc(-n4cccc4)nn23)cc1	7	-3	38	0
O=S(=O)(c1ccc(S(=O)(=O)N2CCCC2)cc1)N1CCCCCC1	-2	1	4	0
Cc1ccc(Cn2nnc3c2-c2ccccc2S(=O)(=O)N(C)C3)cc1	-5	x	x	x
Cc1ccc(-c2nn3c(C)nnc3s2)cc1NC(=O)c1cccs1	-3	-1	14	-3
CC(=O)Nc1ccc(S(=O)(=O)Nc2cccc(-n3cnnn3)c2)cc1	5	-2	1	8
C/C(=N/NC(N)=S)c1cc2ccc(O)cc2oc1=O	15	18	20	20*
CN(C)c1nc(C#N)nc(N2CCOCC2)n1	8	5	10	53*
Cc1oc2c(c(C)cc3oc(=O)c(CC(=O)NCC(=O)NCC(=O)O)c(C)c32)c1C	-8	-9	53*	1
COc1ccc(Nc2ccc(Nc3ccc(OC)cc3)nn2)cc1	-4	2	2	5
Oc1ccc(N=Cc2ccc(OCc3ccccc3)cc2)cc1	23	79*	74	45*
CCOC(=O)c1nn(-c2ccc(C)cc2)c(=O)c2c(N)scc12	6	-2	-4	17*
COc1ccccc1Cn1c(=S)[nH]c2cc(C(=O)N3CCCC(C)C3)ccc2c1=O (configuration not stated)	-8	5	x	x
O=C(O)COc1ccccc1C(Nc1cccnc1)c1cc(Cl)c2cccnc2c1O (configuration not stated)	x	x	77*	x
O=C(O)/C=C/C(=O)N1N=C(c2ccco2)CC1c1ccco1 (configuration not stated)	-11	-4	0	35*
Cc1[nH][nH]c(=O)c1C(c1c(C)[nH][nH]c1=O)c1cn(Cc2ccc(F)cc2)c2ccccc12	x	88*	80	2
O=C1CCC(C(=O)OCC(=O)Nc2ccc(SC(F)F)cc2)=NN1	-8	-2	x	x
O=C(c1cccc(Cl)c1)N1CCN(C2CCCCC2)CC1	-1	0	3	25*
COc1ccc2c(c1)C=C(CN1CCN(C3CCCC3)C(CCO)C1)CO2 (configuration not stated)	4	x	6	-16
O=C(CSc1ccc2nnc(-c3ccccn3)n2n1)Nc1ccc(F)cc1	15	0	-2	50*
O=C(N[C@H](C(=O)N1CCC[C@H]1C(=O)NCCc1ccccc1Cl)c1ccccc1)c1ccco1	-2	x	x	x
Cn1c2ccccc2c2cc(/C=N/NC(=O)c3cc(O)ccc3O)ccc21	11	-1	58*	1
O=C(N/N=C\c1cn[nH]c1-c1ccc(Cl)cc1)c1cccs1	-16	2	52*	5
CC(C)C[C@H](NC(=O)C1(c2ccccc2)CCN(C(=O)OC(C)(C)C)CC1)C(=O)N1CCC[C@H]1C(=O)O	-8	13	-5	41*
SMILES	TDP2 inh	NSD2 inh	SUMO HTRF inh	CTSL1 counter
COC(=O)[C@H](CC(C)C)NC(=O)Cn1cnc2c(NCc3ccccc3)ncnc21	-6	x	x	x
CCN(CC)CCN(C(=O)CCS(=O)(=O)c1ccccc1)c1nc2cc(C)cc(C)c2s1	2	2	14	34*
CC[C@@]1(O)C(=O)OCc2c1cc1n(c2=O)Cc2cc3c(N)cccc3nc2-1	15	x	95*	2
O=c1[nH]c(=S)[nH]c2c1C(c1ccc(Br)cc1)c1c([nH]c(=S)[nH]c1=O)O2	53*	x	80*	8
COc1ccc(C2=NN(C(=O)c3cccs3)C(c3ccccc3O)C2)cc1 (configuration not stated)	-6	-2	56*	4
CC1CCN(c2cc(N3CCOCC3)c([N+](=O)[O-])cc2F)CC1	2	42	11	3
CCc1ccc(OCC(=O)N/N=C2\CC(=O)c3ccccc32)cc1	x	4	87*	6
CC1=[N+](C)c2c(ccc3cccnc23)C1(C)C	38*	x	90*	x
COc1ccc(S(=O)(=O)/N=C2\C=C(Nc3ccc(O)cc3)C(=O)c3ccccc32)cc1	67*	51*	25	92*
CCOC(=O)Cn1cc(C#N)c2ccccc21	3	0	10	-1
O=C(OCC#CCSc1nnc(-c2cccc(F)c2)o1)c1ccc(F)cc1	-2	-2	x	x
Cc1ccc(Cl)cc1NC(=O)C1CCCC1	x	1	x	x
COc1ccccc1-c1ccc(Nc2ccc(C(=O)N3CCOCC3)cc2)nn1	-3	0	24	18*
O=C1CC(CC(=O)N/N=C/c2ccccc2[N+](=O)[O-])=NN1	14	2	75	18*
CC1=NN(c2ccccc2)C(=O)/C1=C/c1ccc[nH]1	-2	36	-17	0
CC(C)(C)c1ccc(NC(=O)CCNC(=O)c2ccco2)cc1	-5	x	-9	-3
CC(=O)/C=C1/SC(CC(=O)O)C(=O)N1c1ccccc1 (configuration not stated)	3	115*	2	2
CNC(=O)c1ccccc1NC(=O)C1CC(=O)N(C(C)C)C1 (configuration not stated)	4	1	-1	-2
CCN(CC)C(=O)CSc1nnc(-c2ccccc2)o1	-1	x	13	-10
COc1ccc2c(c1)[C@]1(C(=O)N2C)C2=C(CCCC2=O)Oc2cc(C)oc(=O)c21	3	-2	x	x
COc1ccc(C(=O)c2c(C(F)(F)F)oc3c2C(=O)c2ccccc2C3=O)cc1	x	x	4	28*
Cc1ccc2c(c1)c1c3n2CCN(C(=O)CCl)C3CCC1 (configuration not stated)	13	26	0	39*
CC(NC(=O)Cc1ccccc1)c1ccccc1 (configuration not stated)	-9	-3	0	-3
CN(C)c1ccc(NC(=O)C2C3C=CC(C3)C2C(=O)O)cc1 (configuration not stated)	45*	x	-244	x
Nc1ccccc1-n1c(=O)n(Cc2ccccc2F)c(=O)c2[nH]cnc21	4	-1	12	-4
CC(C)CC(NC(=O)/C(=C\c1ccco1)NC(=O)c1ccco1)C(=O)O (configuration not stated)	0	0	11	38*
O=C(OCc1ccccc1)N1CCC2CC1c1cc(NCCc3ccccc3)ccc12 (configuration not stated)	-4	x	x	x
C=CCOc1ccc(C(=O)c2ccccc2)c(OCC(=O)NC2(C#N)CCCC2)c1	1	4	4	18*
